Experimental data as given in ChEMBL document CHEMBL1122273, “5-sulfamoylorthanilic acids, a sulfonamide series with salidiuretic activity” (J Med Chem, 1983).
The source made the active and inactive calls. No cut-off for these calls is given here.

Assays:
Canis familiaris [1] = experiment: Saluretic activity in the dog measured as concentration of Na+ in urinary excretion (2 animals/dose) at (dose 1.56 mg/Kg, po); type: functional, Canis lupus familiaris, Urine
Procedure, shortened: (§1)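 Male beagles trained to rest on a table and to accept stomach tube and catheter. Food withdrawn 24 h before, tap water ad libitum. Bladder emptied by catheter, then 20 mL/kg tap water by stomach tube. Catheterized hourly up to 8 h with 4 mL/kg water orally each time; first 2 h urine served as control. Oral dosing after second catheterization. Pooled 1–6 h urine; Na⁺/K⁺ by flame photometry, Cl⁻ argentometrically.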

Canis familiaris [2] = experiment: Diuretic activity in the dog (2 animals/dose) at (dose 1.56 mg/Kg), when administered perorally; type: functional, Canis lupus familiaris, Urine
Procedure, shortened: (§2)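 Trained male beagles, fasted 24 h with tap water ad libitum. Bladder emptied by catheter, then 20 mL/kg tap water by stomach tube, with 4 mL/kg water at each hourly catheterization up to 8 h. The first 2 h of urine served as control. Oral dosing came after the second catheterization, and 1–6 h urine was pooled. Na⁺ and K⁺ were measured by flame photometry, Cl⁻ argentometrically, in mequiv/kg.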

Canis familiaris [3] = experiment: Saluretic activity in the dog measured as concentration of K+ in urinary excretion (2 animals/dose) at (dose 1.56 mg/Kg, po); type: functional, Canis lupus familiaris, Urine; procedure, shortened: as §1
Canis familiaris [4] = experiment: Saluretic activity in the dog measured as concentration of Cl - in urinary excretion (2 animals/dose) at (dose mg/Kg, po); type: functional, Canis lupus familiaris, Urine
Procedure, shortened: (§3)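 Male beagles trained to the procedures, food withdrawn 24 h before, tap water ad libitum. Bladder emptied by catheter, then 20 mL/kg tap water by stomach tube, plus 4 mL/kg orally at each hourly catheterization up to 8 h. The first 2 h of urine served as control. Compound given orally after the second catheterization. Urine from 1–6 h post-dose pooled; Na⁺ and K⁺ by flame photometry, Cl⁻ argentometrically, in mequiv/kg.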

Rattus norvegicus [5] = species: Rattus norvegicus; experiment: Diuretic activity in the rats, determined by a modified Lipschitz test; type: functional, Urine
Procedure, shortened: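 Modified Lipschitz test: rats deprived of water 24 h, grouped in threes of similar weight in diuresis funnels. Oral dose of 50 mg/kg, suspended in 2% starch solution, by stomach tube.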

Rattus norvegicus [6] = species: Rattus norvegicus; experiment: Saluretic activity in the rat measured as concentration of chloride in urine; type: functional
Procedure, shortened: (§4)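 Rats deprived of food 24 h, water ad libitum, dosed 50 mg/kg by stomach tube as suspension in 2% starch, no extra water load. Groups of three in diuresis funnels; urine over first 5 h collected. Na⁺ and K⁺ by flame photometry, Cl⁻ argentometrically; expressed as mequiv/kg.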

Rattus norvegicus [7] = species: Rattus norvegicus; experiment: Saluretic activity in the rat measured as concentration of K+ in urine; type: functional; procedure, shortened: as §4
[8] = It is the ratio, measured as saluretic activity in the dog as concentration of Na+ in urinary excretion (dose 1.56 mg/Kg, po) to that of K; type: functional, Urine; procedure, shortened: as §2
[9] = It is the ratio, measured as saluretic activity in the dog as concentration of Cl- in urinary excretion (dose 1.56 mg/Kg, po) to that of (Na+)+(K+); type: functional, Urine; procedure, shortened: as §2
Rattus norvegicus [10] = species: Rattus norvegicus; experiment: Saluretic activity in the rat measured as concentration of Na+ in urine; type: functional; procedure, shortened: as §4
Canis familiaris [11] = experiment: Saluretic activity in the dog measured as concentration of Na+ in urinary excretion (2 animals/dose) at (dose 1.56 mg/Kg, perorally); type: functional, Canis lupus familiaris, Urine; procedure, shortened: as §1
Canis familiaris [12] = experiment: Saluretic activity in the dog measured as concentration of Na+ in urinary excretion (2 animals/dose) at (dose 12.5 mg/Kg, perorally); type: functional, Canis lupus familiaris, Urine; procedure, shortened: as §1
Canis familiaris [13] = experiment: Diuretic activity in the dog (2 animals/dose) at (dose 12.5 mg/Kg), when administered perorally; type: functional, Canis lupus familiaris, Urine; procedure, shortened: as §2
Canis familiaris [14] = experiment: Saluretic activity in the dog measured as concentration of K+ in urinary excretion (2 animals/dose) at (dose 1.56 mg/Kg, perorally); type: functional, Canis lupus familiaris, Urine; procedure, shortened: as §3
Canis familiaris [15] = experiment: Salidiuretic activity on the basis of the 1.56 mg/Kg perorally dog assay; compound was found to be highly active; type: functional, organism-based; conditions: Canis lupus familiaris; Urine
Canis familiaris [16] = experiment: Saluretic activity in the dog measured as concentration of K+ in urinary excretion (2 animals/dose) at (dose 12.5 mg/Kg, perorally); type: functional, Canis lupus familiaris, Urine; procedure, shortened: as §1
Canis familiaris [17] = experiment: Saluretic activity in the dog measured as concentration of Cl - in urinary excretion (2 animals/dose) at (dose 1.56 mg/Kg, perorally); type: functional, Canis lupus familiaris, Urine; procedure, shortened: as §3
Canis familiaris [18] = experiment: Saluretic activity in the dog measured as concentration of Cl - in urinary excretion (2 animals/dose) at (dose 12.5 mg/Kg, perorally); type: functional, Canis lupus familiaris, Urine; procedure, shortened: as §3
[19] = It is the ratio, measured as saluretic activity in the dog as concentration of Cl- in urinary excretion (dose 1.56 mg/Kg, perorally) to that of (Na+)+(K+); type: functional, Urine; procedure, shortened: as §2
[20] = It is the ratio, measured as saluretic activity in the dog as concentration of Na+ in urinary excretion (dose 1.56 mg/Kg, perorally) to that of K; type: functional, Urine; procedure, shortened: as §2
[21] = It is the ratio, measured as saluretic activity in the dog as concentration of Na+ in urinary excretion (dose 12.5 mg/Kg, perorally) to that of K; type: functional, Urine; procedure, shortened: as §2
[22] = It is the ratio, measured as saluretic activity in the dog as concentration of Cl- in urinary excretion (dose 12.5 mg/Kg, perorally) to that of (Na++K+); type: functional, Urine; procedure, shortened: as §2
Rattus norvegicus [23] = experiment: Salidiuretic activity on the basis of the 50 mg/kg perorally rat assay; NA means inactive; conditions: Urine
Canis familiaris [24] = experiment: Sailuric activity in the dog measured as concentration of Cl - in urinary excretion (2 animals/dose) at (dose 1.56 mg/Kg, po); type: functional, Canis lupus familiaris, Urine; procedure, shortened: as §3
Canis familiaris [25] = experiment: Sailuric activity in the dog measured as concentration of K+ in urinary excretion (2 animals/dose) at (dose 1.56 mg/Kg, po); type: functional, Canis lupus familiaris, Urine; procedure, shortened: as §3
Canis familiaris [26] = experiment: Sailuric activity in the dog measured as concentration of Na+ in urinary excretion (2 animals/dose) at (dose 1.56 mg/Kg, po); type: functional, Canis lupus familiaris, Urine; procedure, shortened: as §3
[27] = It is the ratio, measured as saluretic activity in the dog as concentration of Na+ in urinary excretion (dose 1.56mg/Kg, po) to that of K; type: functional, Urine; procedure, shortened: as §2
Canis familiaris [28] = experiment: Saluretic activity in the dog measured as concentration of Na+ in urinary excretion (2 animals/dose) at (dose 12.5 mg/Kg, po); type: functional, Canis lupus familiaris, Urine; procedure, shortened: as §1
Canis familiaris [29] = experiment: Saluretic activity in the dog measured as concentration of K+ in urinary excretion (2 animals/dose) at (dose 12.5 mg/Kg, po); type: functional, Canis lupus familiaris, Urine; procedure, shortened: as §1
Canis familiaris [30] = experiment: Saluretic activity in the dog measured as concentration of Cl - in urinary excretion (2 animals/dose) at (dose 1.56 mg/Kg, po); type: functional, Canis lupus familiaris, Urine; procedure, shortened: as §3
Canis familiaris [31] = experiment: Saluretic activity in the dog measured as concentration of Cl - in urinary excretion (2 animals/dose) at (dose 12.5 mg/Kg, po); type: functional, Canis lupus familiaris, Urine; procedure, shortened: as §3
[32] = It is the ratio, measured as saluretic activity in the dog as concentration of Na+ in urinary excretion (dose 12.5 mg/Kg, po) to that of K; type: functional, Urine; procedure, shortened: as §2
[33] = It is the ratio, measured as saluretic activity in the dog as concentration of Na+ in urinary excretion(dose 1.56 mg/kg, p.o.) to that of K; type: functional, Urine; conditions: route oral; procedure, shortened: as §2
[34] = It is the ratio, measured as saluretic activity in the dog as concentration of Cl- in urinary excretion (dose 12.5 mg/Kg, po) to that of (Na++K+); type: functional, Urine; procedure, shortened: as §2
[35] = It is the ratio, measured as saluretic activity in the dog as concentration of Cl- in urinary excretion (dose mg/Kg, po) to that of (Na+)+(K+); type: functional, Urine; procedure, shortened: as §2

Compound	Saluretic activity (Canis familiaris [1]) [m equiv 6hr-1 kg-1]	Diuretic activity (Canis familiaris [2]) [ml kg-1 6hr-1]	Diuretic activity (Rattus norvegicus [5]) [mL/kg]	Saluretic activity (Rattus norvegicus [6]) [m equiv 5hr-1 kg-1]	Saluretic activity (Rattus norvegicus [7]) [m equiv 5hr-1 kg-1]	Ratio [8]	Ratio [9]	Saluretic activity (Rattus norvegicus [10]) [m equiv 5hr-1 kg-1]	Diuretic activity (Canis familiaris [13]) [ml kg-1 6hr-1]	Saluretic activity (Canis familiaris [3]) [m equiv 6hr-1 kg-1]	Saldiuretic activity (Canis familiaris [30]) [m equiv 6hr-1 kg-1]	further results
NS(=O)(=O)c1cc(S(=O)(=O)[O-])c(NCc2ccco2)cc1[S+]([O-])c1ccccc1.[K+] (centres undefined)	0.59	48.4	0.8	1.7	1.5	1.8	1.3	0.8	–	–	–	Saldiuretic activity (Canis familiaris [3]): 0.33 m equiv 6hr-1 kg-1; Saldiuretic activity (Canis familiaris [4]): 1.27 m equiv 6hr-1 kg-1
NS(=O)(=O)c1cc(S(=O)(=O)[O-])c(NCc2cccs2)cc1Oc1ccccc1.[K+]	–	58	0.8	0.6	0.4	–	–	0.8	78	–	–	Saluretic activity (Canis familiaris [11]): 3.73 m equiv 6hr-1 kg-1; Saluretic activity (Canis familiaris [12]): 6.89 m equiv 6hr-1 kg-1; Saluretic activity (Canis familiaris [14]): 1.03 m equiv 6hr-1 kg-1; Saldiuretic activity (Canis familiaris [15]): Active; Saldiuretic activity (Canis familiaris [16]): 1.47 m equiv 6hr-1 kg-1; Saldiuretic activity (Canis familiaris [17]): 4.45 m equiv 6hr-1 kg-1; Saldiuretic activity (Canis familiaris [18]): 7.84 m equiv 6hr-1 kg-1; Ratio [19]: 0.95; Ratio [20]: 3.6; Ratio [21]: 4.7; Ratio [22]: 0.95; Diuretic activity (Rattus norvegicus [23]): inactive
NS(=O)(=O)c1cc(S(=O)(=O)[O-])c(NCc2ccco2)cc1S(=O)(=O)C1CCCC1.[Na+]	–	58	4.3	9.5	2	–	1	8	–	–	–	Saldiuretic activity (Canis familiaris [24]): 5.26 m equiv 6hr-1 kg-1; Saldiuretic activity (Canis familiaris [25]): 1.02 m equiv 6hr-1 kg-1; Saluretic activity (Canis familiaris [26]): 4.24 m equiv 6hr-1 kg-1; Ratio [27]: 4.2
NS(=O)(=O)c1cc(S(=O)(=O)[O-])c(NCc2ccco2)cc1S(=O)(=O)c1ccccc1.[K+]	0.49	35.3	3.6	9.8	2.6	–	1.5	7.1	59.7	0.25	1.09	Saluretic activity (Canis familiaris [28]): 4 m equiv 6hr-1 kg-1; Saluretic activity (Canis familiaris [29]): 0.93 m equiv 6hr-1 kg-1; Saldiuretic activity (Canis familiaris [31]): 5.28 m equiv 6hr-1 kg-1; Ratio [32]: 4.3; Ratio [33]: 2; Ratio [34]: 1.1
NS(=O)(=O)c1cc(S(=O)(=O)[O-])c(NCc2ccco2)cc1[S+]([O-])C1CCCCC1.[Na+] (centres undefined)	0.59	48.4	1.2	1.7	1.4	1.8	–	1.3	–	0.33	1.27	Ratio [35]: 1.4
